Source: paper PMC6431230 (Proceedings of the National Academy of Sciences of the …, 2019)
Values belong to the molecule of their own block, whether it stands above or below them. Bridge positions count the residues as written; N and C are the ends. Square brackets hold non-standard residues; d marks the D form. Ends that are not written are not given here. Peptide text beside a SMILES is read from it. Orn = NCCC[C@H](N)C(=O)O; Mpa = O=C(O)CCS

What was measured:
ants = assay: Effect of injected DMSO on ant survivability; assay type: in vivo, Camponotus fellah
CYP4G1 expression = assay: CYP4G1 expression; assay type: in vivo, Camponotus fellah; conditions: 24 h
How it was run: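 Workers were chilled on ice and injected with 1.5 µL into the abdomen through the intersegmental membrane. Controls received ant saline mixed with water (1:10 for 1 mM, 1:5 for 2 mM). RNA was extracted 24 h post-injection. SYBR qRT-PCR on 200 ng total RNA used ef1a/rp2 references and per-experiment average scaling.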

[1] = tested on: cuticular hydrocarbons (CHCs); assay: Cuticular hydrocarbon quantification after antagonist injection; assay type: in vivo, Camponotus fellah; conditions: injection of 2 mM atosiban
How it was run: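 Workers were ice-anesthetized and injected with 1.5 µL into the abdomen through the intersegmental membrane. Dosing was 100 µM test compound in 1% DMSO, or 2 mM of the water-soluble antagonist. Controls were ant saline mixed with the matching solvent (DMSO 1:100; water 1:5). Normal, branched and total cuticular alkanes were then extracted and quantified.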

[2] = biological target: T1, oxytocin receptor (human OXTR) (Homo sapiens, UniProt P30559); assay: Calcium assay; assay type: cell-based
T1 sequence (P30559 1-389): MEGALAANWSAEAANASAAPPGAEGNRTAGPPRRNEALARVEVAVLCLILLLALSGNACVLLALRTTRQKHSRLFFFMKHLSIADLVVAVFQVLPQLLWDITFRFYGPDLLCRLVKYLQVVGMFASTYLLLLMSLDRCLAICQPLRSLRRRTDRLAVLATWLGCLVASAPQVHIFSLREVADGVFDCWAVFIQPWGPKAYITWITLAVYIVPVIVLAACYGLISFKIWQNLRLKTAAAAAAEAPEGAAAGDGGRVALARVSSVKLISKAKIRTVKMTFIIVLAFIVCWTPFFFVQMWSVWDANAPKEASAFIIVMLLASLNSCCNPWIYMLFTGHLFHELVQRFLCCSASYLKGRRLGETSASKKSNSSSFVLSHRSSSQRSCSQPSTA

inotocin receptor [3] = assay: TR-FRET; assay type: binding, Camponotus fellah; conditions: 10 nM labeled inotocin ligand, atosiban 1.95 µM to 2 mM
[4] = biological target: inotocin receptor (not stated (C. fellah or C. japonicus cDNA cloned)); assay: FRET or BRET
inotocin receptor [5] = assay: Calcium assay; assay type: cell-based, Camponotus fellah; conditions: CHO cells expressing inotocin receptor, Fluo-4 cytosolic calcium

Molecule: C[S+](C)[O-] [DMSO]
Effect on ant survivability (ants; 1% DMSO): no effect on survivability | Effect on ant survivability (ants; 10% DMSO): high lethality

IC50 [2]: 0.65 µM | IC50, decrease in FRET ratio (binding between inotocin and inotocin receptor) (inotocin receptor [3]): 58.8 µM
Molecule: CCOc1ccc(C[C@H]2NC(=O)CCSSC[C@@H](C(=O)N3CCC[C@H]3C(=O)N[C@@H](CCCN)C(=O)NCC(N)=O)NC(=O)[C@H](CC(N)=O)NC(=O)[C@H]([C@@H](C)O)NC(=O)[C@H]([C@@H](C)CC)NC2=O)cc1 [atosiban] ([Mpa][dY](Et)ITNCP[Orn]G-NH2; disulfide 1-6 (inferred))
CYP4G1 expression vs control (CYP4G1 expression; 1 mM injected, P = 0.026): significantly down-regulated | CYP4G1 expression vs control (CYP4G1 expression; 2 mM injected, P = 0.0002): significantly down-regulated | Quantity of normal alkanes vs control ([1]; P = 0.008): reduced quantities | Total quantity of alkanes vs control ([1]; P = 0.012): significantly lower | Quantity of branched alkanes vs control ([1]; P = 0.088): tendency for reduced

IC50 [4]: 58.8 µM
Molecule: atosiban (peptide)

Molecule: vasopressin (CYFQNCPRG-NH2; disulfide 1-6 (inferred); ends not checked; UniProt P01185 20-28, looked up)
Activation of inotocin receptor (inotocin receptor [5]): not
